In ChEMBL document CHEMBL4689842, “EUbOPEN Chemogenomics Library wave 1” (2021):

Test system: HEK-293T
Test: Multiplex assay against HEK293T;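 as to Population Tubulin-Different-Phenotype (%): share of the cells with healthy nuclei that show this phenotype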
Type: toxicity, cell-based
Details: human
Outline: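 Live cells were stained at seeding with Hoechst33342, BioTracker Green Microtubule Cytoskeleton Dye, MitoTracker Red and Annexin V Alexa Fluor 680, then imaged on a CQ1 microscope at 37°C and 5% CO2 after compound addition. CellPathfinder machine-learning gating split cells into Hoechst high-intensity objects or normal cells. Normal cells were split into healthy, pyknosed or fragmented nuclei, and pyknosed cells into mitotic or apoptotic. Tubulin, mitochondrial-mass and membrane-permeability phenotypes are per cents of healthy-nucleus cells.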

[1] = 12 h, 1 µM, compound concentration 1 uM, replicate 1
[2] = 12 h, 1 µM, compound concentration 1 uM, replicate 2
[3] = 12 h, 10 µM, compound concentration 10 uM, replicate 1
[4] = 12 h, 10 µM, compound concentration 10 uM, replicate 2
[5] = 24 h, 1 µM, compound concentration 1 uM, replicate 1
[6] = 24 h, 1 µM, compound concentration 1 uM, replicate 2
[7] = 24 h, 10 µM, compound concentration 10 uM, replicate 1
[8] = 24 h, 10 µM, compound concentration 10 uM, replicate 2
[9] = 48 h, 1 µM, compound concentration 1 uM, replicate 1
[10] = 48 h, 1 µM, compound concentration 1 uM, replicate 2
[11] = 48 h, 10 µM, compound concentration 10 uM, replicate 1
[12] = 48 h, 10 µM, compound concentration 10 uM, replicate 2

With `CCN1CCN(Cc2ccc(Nc3ncc(F)c(-c4cc(F)c5nc(C)n(C(C)C)c5c4)n3)nc2)CC1.CS(=O)(=O)O` the “Population Apoptotic (%)” value [1] was 60%, the “Population Fragmented Nuclei (%)” value [1] was 17% and the “Population Healthy Nuclei (%)” value [1] was 19%. For the same compound, the “Population Hoechst High Intensity Objects (%)” value [1] was 17%, the “Population Membrane Permeable-Phenotype (%)” value [1] was 0% and the “Population Mitochondria Different-Phenotype (%)” value [1] was 94%. For the same compound, the “Population Mitotic Cells (%)” value [1] was 40%, the “Population Normal (%)” value [1] was 82% and the “Population Pyknosed Nuclei (%)” value [1] was 63%. The “Population Tubulin-Different-Phenotype (%)” value [1] was 92%, the “Total Cell Count” value [1] was 249 and the “Population Apoptotic (%)” value [2] was 40%. For the same compound, the “Population Fragmented Nuclei (%)” value [2] was 7%, the “Population Healthy Nuclei (%)” value [2] was 27% and the “Population Hoechst High Intensity Objects (%)” value [2] was 4%. For the same compound, the “Population Membrane Permeable-Phenotype (%)” value [2] was 14%, the “Population Mitochondria Different-Phenotype (%)” value [2] was 83% and the “Population Mitotic Cells (%)” value [2] was 59%. For the same compound, the “Population Normal (%)” value [2] was 95%, the “Population Pyknosed Nuclei (%)” value [2] was 64% and the “Population Tubulin-Different-Phenotype (%)” value [2] was 81%. The “Total Cell Count” value [2] was 181, the “Population Apoptotic (%)” value [3] was 74% and the “Population Fragmented Nuclei (%)” value [3] was 14%. The “Population Healthy Nuclei (%)” value [3] was 1%, the “Population Hoechst High Intensity Objects (%)” value [3] was 25% and the “Population Membrane Permeable-Phenotype (%)” value [3] was 0%. The “Population Mitochondria Different-Phenotype (%)” value [3] was 33%, the “Population Mitotic Cells (%)” value [3] was 25% and the “Population Normal (%)” value [3] was 74%. For the same compound, the “Population Pyknosed Nuclei (%)” value [3] was 84%, the “Population Tubulin-Different-Phenotype (%)” value [3] was 66% and the “Total Cell Count” value [3] was 289. The “Population Apoptotic (%)” value [4] was 62%, the “Population Fragmented Nuclei (%)” value [4] was 12% and the “Population Healthy Nuclei (%)” value [4] was 25%. The “Population Hoechst High Intensity Objects (%)” value [4] was 21%, the “Population Membrane Permeable-Phenotype (%)” value [4] was 2% and the “Population Mitochondria Different-Phenotype (%)” value [4] was 79%. The “Population Mitotic Cells (%)” value [4] was 37%, the “Population Normal (%)” value [4] was 79% and the “Population Pyknosed Nuclei (%)” value [4] was 62%. The “Population Tubulin-Different-Phenotype (%)” value [4] was 97%, the “Total Cell Count” value [4] was 219 and the “Population Apoptotic (%)” value [5] was 63%. The “Population Fragmented Nuclei (%)” value [5] was 19%, the “Population Healthy Nuclei (%)” value [5] was 32% and the “Population Hoechst High Intensity Objects (%)” value [5] was 18%. For the same compound, the “Population Membrane Permeable-Phenotype (%)” value [5] was 0%, the “Population Mitochondria Different-Phenotype (%)” value [5] was 100% and the “Population Mitotic Cells (%)” value [5] was 36%. The “Population Normal (%)” value [5] was 81%, the “Population Pyknosed Nuclei (%)” value [5] was 47% and the “Population Tubulin-Different-Phenotype (%)” value [5] was 95%. The “Total Cell Count” value [5] was 253, the “Population Apoptotic (%)” value [6] was 51% and the “Population Fragmented Nuclei (%)” value [6] was 5%. For the same compound, the “Population Healthy Nuclei (%)” value [6] was 45%, the “Population Hoechst High Intensity Objects (%)” value [6] was 5% and the “Population Membrane Permeable-Phenotype (%)” value [6] was 2%. For the same compound, the “Population Mitochondria Different-Phenotype (%)” value [6] was 88%, the “Population Mitotic Cells (%)” value [6] was 48% and the “Population Normal (%)” value [6] was 94%. For the same compound, the “Population Pyknosed Nuclei (%)” value [6] was 48%, the “Population Tubulin-Different-Phenotype (%)” value [6] was 94% and the “Total Cell Count” value [6] was 201. For the same compound, the “Population Apoptotic (%)” value [7] was 72%, the “Population Fragmented Nuclei (%)” value [7] was 23% and the “Population Healthy Nuclei (%)” value [7] was 0%. For the same compound, the “Population Hoechst High Intensity Objects (%)” value [7] was 23%, the “Population Membrane Permeable-Phenotype (%)” value [7] was 0% and the “Population Mitochondria Different-Phenotype (%)” value [7] was 0%. The “Population Mitotic Cells (%)” value [7] was 27%, the “Population Normal (%)” value [7] was 76% and the “Population Pyknosed Nuclei (%)” value [7] was 76%. The “Population Tubulin-Different-Phenotype (%)” value [7] was 0%, the “Total Cell Count” value [7] was 287 and the “Population Apoptotic (%)” value [8] was 79%. For the same compound, the “Population Fragmented Nuclei (%)” value [8] was 4%, the “Population Healthy Nuclei (%)” value [8] was 18% and the “Population Hoechst High Intensity Objects (%)” value [8] was 21%. For the same compound, the “Population Membrane Permeable-Phenotype (%)” value [8] was 3%, the “Population Mitochondria Different-Phenotype (%)” value [8] was 93% and the “Population Mitotic Cells (%)” value [8] was 20%. For the same compound, the “Population Normal (%)” value [8] was 78%, the “Population Tubulin-Different-Phenotype (%)” value [8] was 93% and the “Total Cell Count” value [8] was 213. The “Population Apoptotic (%)” value [9] was 58%, the “Population Fragmented Nuclei (%)” value [9] was 29% and the “Population Healthy Nuclei (%)” value [9] was 28%. For the same compound, the “Population Hoechst High Intensity Objects (%)” value [9] was 17%, the “Population Membrane Permeable-Phenotype (%)” value [9] was 0% and the “Population Mitochondria Different-Phenotype (%)” value [9] was 81%. The “Population Mitotic Cells (%)” value [9] was 41%, the “Population Normal (%)” value [9] was 82% and the “Population Pyknosed Nuclei (%)” value [9] was 42%. The “Population Tubulin-Different-Phenotype (%)” value [9] was 89%, the “Total Cell Count” value [9] was 254 and the “Population Apoptotic (%)” value [10] was 62%. The “Population Fragmented Nuclei (%)” value [10] was 9%, the “Population Healthy Nuclei (%)” value [10] was 65% and the “Population Hoechst High Intensity Objects (%)” value [10] was 6%. The “Population Membrane Permeable-Phenotype (%)” value [10] was 1%, the “Population Mitochondria Different-Phenotype (%)” value [10] was 71% and the “Population Mitotic Cells (%)” value [10] was 37%. The “Population Normal (%)” value [10] was 93%, the “Population Pyknosed Nuclei (%)” value [10] was 24% and the “Population Tubulin-Different-Phenotype (%)” value [10] was 93%. The “Total Cell Count” value [10] was 243, the “Population Apoptotic (%)” value [11] was 80% and the “Population Fragmented Nuclei (%)” value [11] was 27%. The “Population Healthy Nuclei (%)” value [11] was 0%, the “Population Hoechst High Intensity Objects (%)” value [11] was 27% and the “Population Membrane Permeable-Phenotype (%)” value [11] was 100%. For the same compound, the “Population Mitochondria Different-Phenotype (%)” value [11] was 100%, the “Population Mitotic Cells (%)” value [11] was 19% and the “Population Normal (%)” value [11] was 72%. The “Population Pyknosed Nuclei (%)” value [11] was 72%, the “Population Tubulin-Different-Phenotype (%)” value [11] was 0% and the “Total Cell Count” value [11] was 291. For the same compound, the “Population Apoptotic (%)” value [12] was 83%, the “Population Fragmented Nuclei (%)” value [12] was 10% and the “Population Healthy Nuclei (%)” value [12] was 11%. The “Population Hoechst High Intensity Objects (%)” value [12] was 28%, the “Population Membrane Permeable-Phenotype (%)” value [12] was 11% and the “Population Mitochondria Different-Phenotype (%)” value [12] was 94%. The “Population Mitotic Cells (%)” value [12] was 16%, the “Population Normal (%)” value [12] was 71% and the “Population Pyknosed Nuclei (%)” value [12] was 77%. For the same compound, the “Population Tubulin-Different-Phenotype (%)” value [12] was 88% and the “Total Cell Count” value [12] was 202.
